Reference: paper PMC11348278 (Proceedings of the National Academy of Sciences of the …, 2024)

Tests used:
[1] = system: L444P/L444P GCase; experiment: GCase lysed cell assay; type: cell-based, human; details: L444P/L444P fibroblasts, 72 h; for improvement of GCase activity, compound alone: individual treatment (Fig. 5B)
[2] = system: integrated stress response (eIF2B); details: read-out: IC50 (reversal of ISR effects); cited from earlier work
[3] = system: U251 cells; experiment: PIKfyve-related vacuolization, brightfield microscopy of U251 cells; type: cell-based, human; details: high concentrations
Method in brief: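 U251 cells plated at 25,000 cells/well, attached overnight, then treated for 24 h in DMSO (final 0.1%). Vacuolization observed by brightfield microscopy.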

[4] = system: L444P/L444P Gaucher patient fibroblasts; experiment: CellTiter-Glo ATP-based viability assay, patient fibroblasts; type: cell-based, human; details: 72 h
Method in brief: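 Viability by ATP content: fibroblasts seeded at 10,000 cells/well, attached overnight, then treated for 72 h in DMSO (final 0.1%). CellTiter-Glo added per the manufacturer's instructions; luminescence-based ATP read-out.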

[5] = system: L444P/L444P Gaucher patient fibroblasts; experiment: Nuclear stain cell toxicity/viability; type: cell-based, human; details: 72 h, 2.5 µM A16 / 10 µM A18
Method in brief: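 Toxicity by nuclear stains: fibroblasts at 10,000 cells/well, attached overnight, then treated for 72 h in DMSO (final 0.1%). Stained with Hoechst and SYTOX Orange per the manufacturer's instructions.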

[6] = system: ISR and KEGG lysosome pathway genes; type: cell-based, human; details: L444P fibroblasts, 24 h; A16 500 nM, A18 1 µM, Apilimod 50 nM
[7] = placebo-controlled trials; cited from earlier work
[8] = target: isolated recombinant PIKfyve (Homo sapiens, UniProt Q9Y2I7); experiment: DiscoveRX KINOMEScan for PIKfyve; type: binding
Chain of isolated recombinant PIKfyve (Q9Y2I7 whole entry): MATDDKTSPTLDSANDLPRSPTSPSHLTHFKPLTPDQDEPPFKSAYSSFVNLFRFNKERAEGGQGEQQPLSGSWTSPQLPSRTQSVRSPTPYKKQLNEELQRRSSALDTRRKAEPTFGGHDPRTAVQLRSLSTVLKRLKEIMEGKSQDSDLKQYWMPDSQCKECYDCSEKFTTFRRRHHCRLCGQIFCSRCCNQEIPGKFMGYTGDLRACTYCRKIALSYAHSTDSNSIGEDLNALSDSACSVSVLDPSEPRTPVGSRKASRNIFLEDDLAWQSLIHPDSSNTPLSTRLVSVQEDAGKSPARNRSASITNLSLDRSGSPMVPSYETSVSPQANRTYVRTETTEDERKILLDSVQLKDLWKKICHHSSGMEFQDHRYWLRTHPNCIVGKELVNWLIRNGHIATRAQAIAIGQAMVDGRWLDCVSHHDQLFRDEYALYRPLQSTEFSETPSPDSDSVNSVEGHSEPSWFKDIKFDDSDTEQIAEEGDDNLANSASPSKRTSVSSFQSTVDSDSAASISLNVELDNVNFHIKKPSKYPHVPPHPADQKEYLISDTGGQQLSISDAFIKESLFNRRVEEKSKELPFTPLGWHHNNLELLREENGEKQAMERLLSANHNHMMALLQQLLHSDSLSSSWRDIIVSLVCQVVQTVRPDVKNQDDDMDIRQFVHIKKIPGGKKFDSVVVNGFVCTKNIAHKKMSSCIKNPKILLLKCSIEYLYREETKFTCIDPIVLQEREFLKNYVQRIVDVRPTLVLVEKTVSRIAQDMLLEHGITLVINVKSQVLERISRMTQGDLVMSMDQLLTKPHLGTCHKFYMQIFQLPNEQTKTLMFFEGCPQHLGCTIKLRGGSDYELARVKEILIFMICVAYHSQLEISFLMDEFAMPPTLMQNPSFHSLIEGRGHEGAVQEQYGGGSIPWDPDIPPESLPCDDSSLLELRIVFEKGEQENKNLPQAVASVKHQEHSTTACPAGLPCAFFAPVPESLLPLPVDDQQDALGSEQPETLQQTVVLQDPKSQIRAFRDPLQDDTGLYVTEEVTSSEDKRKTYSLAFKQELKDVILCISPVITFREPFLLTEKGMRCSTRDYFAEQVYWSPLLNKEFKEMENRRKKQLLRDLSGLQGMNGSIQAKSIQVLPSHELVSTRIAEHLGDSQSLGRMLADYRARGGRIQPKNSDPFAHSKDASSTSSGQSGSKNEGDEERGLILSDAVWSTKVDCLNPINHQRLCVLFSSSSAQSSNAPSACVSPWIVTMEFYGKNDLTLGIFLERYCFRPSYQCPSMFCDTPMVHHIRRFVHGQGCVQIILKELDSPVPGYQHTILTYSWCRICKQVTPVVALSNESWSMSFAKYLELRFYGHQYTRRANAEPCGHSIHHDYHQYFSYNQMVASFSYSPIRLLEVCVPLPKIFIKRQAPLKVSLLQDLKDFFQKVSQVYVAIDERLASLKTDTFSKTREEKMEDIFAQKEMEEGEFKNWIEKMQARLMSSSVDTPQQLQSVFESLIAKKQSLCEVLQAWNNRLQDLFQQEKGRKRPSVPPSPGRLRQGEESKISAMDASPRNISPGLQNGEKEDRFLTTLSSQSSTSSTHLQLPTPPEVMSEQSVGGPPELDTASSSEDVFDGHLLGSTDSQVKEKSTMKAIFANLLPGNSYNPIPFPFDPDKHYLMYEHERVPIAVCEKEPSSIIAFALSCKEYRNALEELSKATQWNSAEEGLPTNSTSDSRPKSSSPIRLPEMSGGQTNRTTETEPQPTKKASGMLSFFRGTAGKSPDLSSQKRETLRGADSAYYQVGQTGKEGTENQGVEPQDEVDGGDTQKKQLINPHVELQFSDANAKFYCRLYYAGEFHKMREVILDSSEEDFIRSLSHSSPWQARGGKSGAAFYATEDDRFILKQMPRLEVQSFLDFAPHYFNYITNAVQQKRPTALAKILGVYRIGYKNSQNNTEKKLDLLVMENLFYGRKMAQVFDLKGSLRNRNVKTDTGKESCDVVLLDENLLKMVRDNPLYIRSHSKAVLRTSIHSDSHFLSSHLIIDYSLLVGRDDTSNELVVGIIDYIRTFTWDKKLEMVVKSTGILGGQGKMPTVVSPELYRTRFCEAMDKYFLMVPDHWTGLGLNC

Row | Kd [8] | SMILES | improvement of GCase activity, compound alone [1] | IC50 [2] | vacuolization phenotype [3] | cell viability (CellTiter-Glo ATP-based) [4] | cell toxicity (Hoechst and Sytox Orange staining) [5] | ISR activation by RNAseq-based transcriptional changes [6] | efficacy in autoimmune disorders (Crohn's Disease, Rheumatoid Arthritis) [7] | safety and pharmacokinetic profiles [7] | increase of GCase activity, cotreatment with ISRIB (observed) ([1]; A16 + ISRIB (Fig. 5B))
1 | – | O=C(COc1ccc(Cl)cc1)NC1CCC(NC(=O)COc2ccc(Cl)cc2)CC1 (stereo not shown) [ISRIB, reference compound] | ~ 10% | 5 nM | – | – | – | – | – | – | –
2 | – | Ic1ccc(Nc2nc(NCCN3CCOCC3)nc(N3CCOCC3)n2)cc1 [A18] | – | – | vacuolization phenotype | above vehicle treatment | minimal cell toxicity | do not see RNAseq-based transcriptional changes | – | – | –
3 | – | Cc1cccc(/C=N/Nc2cc(N3CCOCC3)nc(OCCc3ccccn3)n2)c1 [Apilimod] | – | – | – | – | – | do not see RNAseq-based transcriptional changes | failed to show any efficacy | favorable safety and pharmacokinetic profiles | –
4 | < 0.17 nM | c1ccc2c(-c3nn4c(-c5ccncc5)nnc4s3)c[nH]c2c1 [A16] | ~ 70% | – | vacuolization phenotype | above vehicle treatment | minimal cell toxicity | do not see RNAseq-based transcriptional changes | – | – | ~ 100%
